Series [1] in a line: Selectivity index, ratio of CC50 for human MT4 cells to EC50 for HIV-1 3B. As to conditions: read-out: Ratio CC50/EC50. The class given is toxicity, cell-based. The essentials: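 Ratio CC50/EC50. CC50 comes from the MTT viability assay on uninfected MT-4 cells. EC50 comes from the MTT protection assay on MT-4 cells infected with HIV(IIIB).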
Series [2] is described as follows: Inhibition of His-6-tagged HIV-1 integrase-recombinant flag-tagged LEDGF/p75 (unknown origin) interaction after 1hr by AlphaScreen assay. The gist of the method: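 AlphaScreen. Ni-chelate acceptor and anti-flag donor beads were added (20 µg/ml each final), then incubated 1 h at 30 °C in low light. Acceptor-bead light emission was read.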
Series [3] in a line: Inhibition of His-6-tagged HIV-1 integrase-recombinant flag-tagged LEDGF/p75 (unknown origin) interaction at 100 uM after 1hr by AlphaScreen assay.
Series [4] relates to Human immunodeficiency virus 1. Description: Antiviral activity against HIV-1 3B infected in MT4 cells assessed as inhibition of virus-induced cytopathic effect by MTT assay. The class given is functional, organism-based. Conditions: Human immunodeficiency virus 1, 3B. The gist of the method: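 MT-4 lymphocytes infected with 100–300 CCID50 of HIV(IIIB) stock (CCID50 titrated on MT-4 cells), with fivefold serial compound dilutions. Protection against virus-induced cytopathic effect read by MTT reduction to formazan, measured spectrophotometrically. EC50 = concentration giving 50% protection against CPE.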

Series [5] has as its target Human immunodeficiency virus type 1 integrase (Human immunodeficiency virus 1, UniProt Q7ZJM1). Description: Inhibition of HIV-1 integrase strand transfer activity using 3'-end biotin labelled oligonucleotide/5'-end digoxigenin labelled oligonucleotide as substrate after 1 hr by ELISA. The gist of the method: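 ELISA strand-transfer assay. Integrase (diluted in 750 mM NaCl, 10 mM Tris pH 7.6, 10% glycerol, 1 mM β-mercaptoethanol; 1.6 µM) was mixed with annealed oligonucleotides (7 nM): a 3'-biotin strand plus a 5'-digoxigenin strand lacking 3'-terminal GT. Buffer contained MgCl2, DTT, HEPES pH 7.5, 5% PEG and 15% DMSO. Incubation 1 h at 37 °C, NaOH denaturation, detection on avidin-coated plates.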

Series [6] can be described thus: Cytotoxicity against human MT4 cells assessed as cell viability by MTT assay. The class given is cell-based. The essentials:
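Uninfected MT-4 lymphocytes exposed to fivefold serial compound dilutions, run in parallel with the antiviral test. Viability read by MTT reduction to formazan by mitochondrial dehydrogenase, measured spectrophotometrically. CC50 = concentration lowering MT-4 viability by 50%.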

Each structure is given as a SMILES string. Activity calls are given as the source filed them. The rule behind the calls is not given here.

Chain of Human immunodeficiency virus type 1 integrase (Q7ZJM1 whole entry): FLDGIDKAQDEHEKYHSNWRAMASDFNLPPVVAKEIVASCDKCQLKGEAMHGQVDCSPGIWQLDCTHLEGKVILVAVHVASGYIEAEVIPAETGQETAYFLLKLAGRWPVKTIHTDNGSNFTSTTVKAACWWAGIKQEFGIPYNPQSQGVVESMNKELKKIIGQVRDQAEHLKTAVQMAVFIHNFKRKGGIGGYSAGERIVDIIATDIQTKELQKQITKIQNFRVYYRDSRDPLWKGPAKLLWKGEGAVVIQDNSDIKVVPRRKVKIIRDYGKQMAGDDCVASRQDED

`COc1cccc2c1c(C(=O)/C=C(\O)C(=O)O)cn2Cc1ccc(F)cc1`: the selectivity ratio in series [1] stood at 70. Moreover, the concentration for half-maximal inhibition (IC50) in series [2] came out at 36.2 µM.

Turning to `COc1ccc2c(c1)c(C(=O)/C=C(\O)C(=O)O)cn2Cc1ccc(C(C)(C)C)cc1`, the IC50 in series [2] was determined as 91.7 µM. Moreover, in series [3], the inhibition came to 65%.

In the case of `COc1ccc2c(c1)c(C(=O)/C=C(\O)C(=O)O)cn2Cc1cc(C)cc(C)c1`, the selectivity ratio in series [1] amounted to 23. For the same compound, the concentration for a half-maximal effect (EC50) in series [4] came out at 2.24 µM. For the same compound, the IC50 in series [5] was found to be 1.09 µM; in series [2], 53.9 µM. Also, the CC50 in series [6] amounted to 51 µM. The inhibition in series [3] amounted to 89%.

For `COc1ccc2c(c1)c(C(=O)C1=C(O)C(=O)OC1)cn2Cc1c(C)cc(C)cc1C`, the IC50 in series [2] is 33.2 µM. In series [3], the inhibition is 82%.

Consider `O=C1OCC(C(=O)c2cn(Cc3ccc(-c4ccccc4)cc3)c3ccc(Cl)cc23)=C1O`, for which the IC50 in series [2] was 21.8 µM. Moreover, the inhibition in series [3] stood at 80%.

`O=C(O)/C(O)=C/C(=O)c1cn(Cc2ccc(C(F)(F)F)cc2)c2ccc(Cl)cc12`: the selectivity ratio in series [1] was 5. The EC50 in series [4] was found to be 5.09 µM. Moreover, the values for the concentration for half-maximal inhibition (IC50) in series [5] and in series [2] were 0.26 µM and 32.9 µM, respectively. Also, in series [6], the CC50 came out at 23 µM. The inhibition in series [3] is 80%.

With `CC(C)(C)c1ccc(Cn2cc(C(=O)C3=C(O)C(=O)OC3)c3cc(F)ccc32)cc1`, the IC50 in series [2] was 36.2 µM. In addition, in series [3], the inhibition was 96%.

For the compound `COc1ccc2c(c1)c(C(=O)C1=C(O)C(=O)OC1)cn2Cc1ccc(-c2ccccc2)cc1`, the inhibition in series [3] was 51%.

On to `COc1ccc2c(c1)c(C(=O)C1=C(O)C(=O)OC1)cn2Cc1ccc(C(C)(C)C)cc1`, for which the IC50 in series [2] was 17.1 µM. The inhibition in series [3] stood at 93%.

Take `O=C1OCC(C(=O)c2cn(Cc3ccc(C(F)(F)F)cc3C(F)(F)F)c3ccc(Cl)cc23)=C1O`: in series [2], the concentration for half-maximal inhibition (IC50) was 21.5 µM. Besides, the inhibition in series [3] came to 86%.

Consider `Cc1cc(C)c(Cn2cc(C(=O)/C=C(\O)C(=O)O)c3cc(F)ccc32)c(C)c1`, for which the selectivity ratio in series [1] came out at 21. The EC50 in series [4] turned out to be 5.14 µM. Also, the half-maximal inhibitory concentration (IC50) in series [5] is 2.51 µM; in series [2], 15.2 µM. The cytotoxic concentration (CC50) in series [6] came to 104 µM. Also, in series [3], the inhibition was found to be 71%.

As to `Cc1cc(C)cc(Cn2cc(C(=O)C3=C(O)C(=O)OC3)c3cc(F)ccc32)c1`, in series [2], the IC50 turned out to be 20.3 µM. The inhibition in series [3] was determined as 73%.

`O=C1OCC(C(=O)c2cn(Cc3ccc(C(F)(F)F)cc3C(F)(F)F)c3ccc(F)cc23)=C1O`: in series [3], the inhibition is 37%.

As to `CC(C)(C)c1ccc(Cn2cc(C(=O)C3=C(O)C(=O)OC3)c3cc(Cl)ccc32)cc1`, in series [1], the selectivity ratio worked out at 2. Further, the concentration giving a half-maximal response (EC50) in series [4] came out at 23.4 µM. The CC50 in series [6] was found to be 53 µM. Besides, in series [2], the IC50 was 52.5 µM. In addition, in series [3], the inhibition amounted to 83%.

Take `Cc1cc(C)cc(Cn2cc(C(=O)C3=C(O)C(=O)OC3)c3cc(Cl)ccc32)c1`: the selectivity ratio in series [1] is 3. The EC50 in series [4] turned out to be 16.9 µM. The CC50 in series [6] was found to be 53.5 µM. The half-maximal inhibitory concentration (IC50) in series [2] came to 23.1 µM. Moreover, the inhibition in series [3] was 96%.

As for `O=C1OCC(C(=O)c2cn(Cc3ccc(C(F)(F)F)cc3)c3ccc(Cl)cc23)=C1O`, the 50% inhibitory concentration (IC50) in series [2] came to 12.3 µM. In addition, in series [3], the inhibition amounted to 92%.

In the case of `Cc1cc(C)cc(Cn2cc(C(=O)/C=C(\O)C(=O)O)c3cc(F)ccc32)c1`, the inhibition in series [3] is 26%.

As for `COc1ccc2c(c1)c(C(=O)/C=C(\O)C(=O)O)cn2Cc1ccc(-c2ccccc2)cc1`, the concentration for half-maximal inhibition (IC50) in series [2] is above 100 µM. Further, the inhibition in series [3] is 59%.

As to `COc1ccc2c(c1)c(C(=O)/C=C(\O)C(=O)O)cn2Cc1ccc(C(F)(F)F)cc1C(F)(F)F`, the inhibition in series [3] came to 33%.

Turning to `O=C(O)/C(O)=C/C(=O)c1cn(Cc2ccc(C(F)(F)F)cc2)c2ccc(F)cc12`, the selectivity ratio in series [1] stood at 2. The concentration giving a half-maximal response (EC50) in series [4] came to 7.83 µM. Further, the half-inhibitory concentration (IC50) was found to be 1.55 µM in series [5] and 17.8 µM in series [2]. Also, the CC50 in series [6] was 15 µM. The inhibition in series [3] is 77%.

For `COc1ccc2c(c1)c(C(=O)/C=C(\O)C(=O)O)cn2Cc1c(C)cc(C)cc1C`, the selectivity ratio in series [1] worked out at 8. The EC50 in series [4] was found to be 3.23 µM. Moreover, the concentration for half-maximal inhibition (IC50) in series [5] amounted to 0.42 µM; in series [2], 33.1 µM. Further, the CC50 in series [6] was found to be 23.5 µM. Also, in series [3], the inhibition was determined as 72%.

In the case of `Cc1cc(C)cc(Cn2cc(C(=O)/C=C(\O)C(=O)O)c3c(O)cccc32)c1`, the selectivity ratio in series [1] is 10. The EC50 in series [4] was determined as 4.63 µM. Further, in series [6], the CC50 was determined as 44 µM. Further, the half-maximal inhibitory concentration (IC50) in series [2] came to 3.5 µM.

For `Cc1cc(C)c(Cn2cc(C(=O)/C=C(\O)C(=O)O)c3cc(Cl)ccc32)c(C)c1`, the IC50 in series [2] is above 100 µM. Further, the inhibition in series [3] worked out at 59%.

Regarding `O=C(O)/C(O)=C/C(=O)c1cn(Cc2ccc(C(F)(F)F)cc2C(F)(F)F)c2ccc(F)cc12`, the inhibition entry in series [3] was “inactive”.

Regarding `O=C(O)/C(O)=C/C(=O)c1cn(Cc2ccc(-c3ccccc3)cc2)c2ccc(F)cc12`, the IC50 in series [2] was 8.1 µM. Further, the inhibition in series [3] worked out at 72%.

Take `Cc1cc(C)c(Cn2cc(C(=O)C3=C(O)C(=O)OC3)c3cc(Cl)ccc32)c(C)c1`: in series [1], the selectivity ratio stood at 2. In addition, the concentration for a half-maximal effect (EC50) in series [4] stood at 19.8 µM. For the same compound, the CC50 in series [6] was 40.5 µM. Also, the IC50 in series [2] is 23.6 µM. The inhibition in series [3] was found to be 85%.

`O=C1OCC(C(=O)c2cn(Cc3ccc(-c4ccccc4)cc3)c3ccc(F)cc23)=C1O`: the 50% inhibitory concentration (IC50) in series [2] amounted to 15.8 µM. For the same compound, the inhibition in series [3] was 89%.

Take `COc1ccc2c(c1)c(C(=O)C1=C(O)C(=O)OC1)cn2Cc1cc(C)cc(C)c1`: the inhibition in series [3] stood at 66%.

For the compound `O=C(O)/C(O)=C/C(=O)c1cn(Cc2ccc(C(F)(F)F)cc2C(F)(F)F)c2ccc(Cl)cc12`, the half-inhibitory concentration (IC50) in series [2] stood at 3.8 µM. Besides, the inhibition in series [3] worked out at 80%.

With `CC(C)(C)c1ccc(Cn2cc(C(=O)/C=C(\O)C(=O)O)c3cc(F)ccc32)cc1`, the inhibition in series [3] was 33%.

Consider `COc1ccc2c(c1)c(C(=O)C1=C(O)C(=O)OC1)cn2Cc1ccc(C(F)(F)F)cc1`, for which the concentration for half-maximal inhibition (IC50) in series [2] worked out at 52.2 µM. Further, the inhibition in series [3] was 65%.

Turning to `COc1ccc2c(c1)c(C(=O)/C=C(\O)C(=O)O)cn2Cc1ccc(C(F)(F)F)cc1`, the inhibition in series [3] is 40%.

As for `O=C1OCC(C(=O)c2cn(Cc3ccc(C(F)(F)F)cc3)c3ccc(F)cc23)=C1O`, the IC50 in series [2] is 12.2 µM. The inhibition in series [3] was 65%.

As to `Cc1cc(C)cc(Cn2cc(C(=O)/C=C(\O)C(=O)O)c3cc(Cl)ccc32)c1`, the selectivity ratio in series [1] is above 2. In addition, the EC50 in series [4] was 56.1 µM. Besides, in series [6], the CC50 is above 125 µM. For the same compound, the inhibition result in series [3] was “inactive”.

For `Cc1cc(C)c(Cn2cc(C(=O)C3=C(O)C(=O)OC3)c3cc(F)ccc32)c(C)c1`, in series [1], the selectivity ratio is 2. The EC50 in series [4] worked out at 49 µM. In addition, the CC50 in series [6] was determined as 107 µM. Also, the IC50 in series [2] came out at 5.6 µM. Moreover, the inhibition in series [3] amounted to 81%.

Regarding `COc1ccc2c(c1)c(C(=O)C1=C(O)C(=O)OC1)cn2Cc1ccc(C(F)(F)F)cc1C(F)(F)F`, in series [2], the IC50 is 39.5 µM. For the same compound, the inhibition in series [3] worked out at 61%.

For `O=C(O)/C(O)=C/C(=O)c1cn(Cc2ccc(-c3ccccc3)cc2)c2ccc(Cl)cc12`, in series [3], the inhibition came to 31%.

Turning to `CC(C)(C)c1ccc(Cn2cc(C(=O)/C=C(\O)C(=O)O)c3cc(Cl)ccc32)cc1`, in series [2], the IC50 came to 10 µM. For the same compound, the inhibition in series [3] was found to be 88%.
